In ChEMBL document CHEMBL1125266, “Tyrphostins. 2. Heterocyclic and alpha-substituted benzylidenemalononitrile tyrphostins as potent inhibitors of EGF receptor and ErbB2/neu tyrosine kinases” (J Med Chem, 1991):

How the values were obtained:
[1] = molecular target: T1, Epidermal growth factor receptor (Homo sapiens, UniProt P00533); test: Inhibition of polyGAT phosphorylation
[2] = molecular target: Receptor tyrosine-protein kinase erbB-2 (Homo sapiens, UniProt P04626); test: In vitro inhibition of ERBB2 receptor kinase autophosphorylation.
Sequence of Receptor tyrosine-protein kinase erbB-2 (P04626 whole entry): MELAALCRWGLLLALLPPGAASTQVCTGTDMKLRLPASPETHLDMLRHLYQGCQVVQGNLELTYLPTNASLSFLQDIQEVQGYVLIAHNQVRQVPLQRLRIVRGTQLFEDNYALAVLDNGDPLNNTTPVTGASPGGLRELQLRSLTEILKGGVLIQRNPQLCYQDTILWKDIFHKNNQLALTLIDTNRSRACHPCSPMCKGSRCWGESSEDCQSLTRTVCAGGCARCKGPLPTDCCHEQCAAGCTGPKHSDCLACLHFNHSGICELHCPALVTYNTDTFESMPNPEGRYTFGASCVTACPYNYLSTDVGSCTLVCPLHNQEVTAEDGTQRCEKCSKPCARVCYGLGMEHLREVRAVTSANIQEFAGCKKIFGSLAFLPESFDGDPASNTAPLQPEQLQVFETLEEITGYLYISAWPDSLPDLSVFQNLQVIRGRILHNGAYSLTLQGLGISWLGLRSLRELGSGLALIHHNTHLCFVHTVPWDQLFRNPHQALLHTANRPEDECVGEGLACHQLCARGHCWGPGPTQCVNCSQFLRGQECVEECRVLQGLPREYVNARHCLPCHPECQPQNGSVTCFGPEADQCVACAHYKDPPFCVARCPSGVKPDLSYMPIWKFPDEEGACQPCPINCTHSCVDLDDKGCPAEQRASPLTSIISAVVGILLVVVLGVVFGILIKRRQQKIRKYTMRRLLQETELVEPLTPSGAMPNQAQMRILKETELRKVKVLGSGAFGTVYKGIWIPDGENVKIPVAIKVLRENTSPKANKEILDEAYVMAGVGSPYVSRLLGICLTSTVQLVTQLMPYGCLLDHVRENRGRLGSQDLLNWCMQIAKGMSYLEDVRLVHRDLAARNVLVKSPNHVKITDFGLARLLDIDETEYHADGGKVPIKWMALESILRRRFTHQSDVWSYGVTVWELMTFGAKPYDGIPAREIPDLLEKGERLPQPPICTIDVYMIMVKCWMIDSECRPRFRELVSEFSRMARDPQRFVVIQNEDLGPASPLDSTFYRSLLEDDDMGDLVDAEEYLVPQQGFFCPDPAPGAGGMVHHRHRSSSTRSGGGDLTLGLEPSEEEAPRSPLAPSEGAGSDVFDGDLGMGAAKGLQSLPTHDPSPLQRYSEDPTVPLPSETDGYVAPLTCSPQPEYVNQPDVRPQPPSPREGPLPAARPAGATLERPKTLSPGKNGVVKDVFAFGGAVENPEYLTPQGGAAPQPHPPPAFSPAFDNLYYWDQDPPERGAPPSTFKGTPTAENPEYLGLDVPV

[3] = molecular target: T1, Epidermal growth factor receptor; test: In vitro inhibition of HER1 autophosphorylation.
NIH3T3 [4] = test: (§1) Inhibition of HER14 serum dependent cell proliferation without EGF; assay type: functional, Mus musculus
In short: (§2)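 Serum-starved HER14 cells (NIH3T3 stably overexpressing EGF receptor) were given inhibitor at least 6-8 h before serum stimulation, with no EGF added. Inhibitor-containing medium was replaced every 24 h. Three parallel wells were used per concentration, and the IC50 for inhibition of serum-supported growth was determined.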

NIH3T3 [5] = test: as §1; details: Mus musculus
NIH3T3 [6] = test: Inhibition of HER14 (human EGFR overexpressing NIH3T3) cell growth in the absence of EGF.; assay type: functional, Mus musculus; in short: as §2
[7] = molecular target: T1, Epidermal growth factor receptor; test: Inhibition of epidermal growth factor receptor autophosphorylation
NIH3T3 [8] = test: as §1; assay type: functional, cell-based; details: Mus musculus; in short: as §2

T1 sequence (P00533 whole entry): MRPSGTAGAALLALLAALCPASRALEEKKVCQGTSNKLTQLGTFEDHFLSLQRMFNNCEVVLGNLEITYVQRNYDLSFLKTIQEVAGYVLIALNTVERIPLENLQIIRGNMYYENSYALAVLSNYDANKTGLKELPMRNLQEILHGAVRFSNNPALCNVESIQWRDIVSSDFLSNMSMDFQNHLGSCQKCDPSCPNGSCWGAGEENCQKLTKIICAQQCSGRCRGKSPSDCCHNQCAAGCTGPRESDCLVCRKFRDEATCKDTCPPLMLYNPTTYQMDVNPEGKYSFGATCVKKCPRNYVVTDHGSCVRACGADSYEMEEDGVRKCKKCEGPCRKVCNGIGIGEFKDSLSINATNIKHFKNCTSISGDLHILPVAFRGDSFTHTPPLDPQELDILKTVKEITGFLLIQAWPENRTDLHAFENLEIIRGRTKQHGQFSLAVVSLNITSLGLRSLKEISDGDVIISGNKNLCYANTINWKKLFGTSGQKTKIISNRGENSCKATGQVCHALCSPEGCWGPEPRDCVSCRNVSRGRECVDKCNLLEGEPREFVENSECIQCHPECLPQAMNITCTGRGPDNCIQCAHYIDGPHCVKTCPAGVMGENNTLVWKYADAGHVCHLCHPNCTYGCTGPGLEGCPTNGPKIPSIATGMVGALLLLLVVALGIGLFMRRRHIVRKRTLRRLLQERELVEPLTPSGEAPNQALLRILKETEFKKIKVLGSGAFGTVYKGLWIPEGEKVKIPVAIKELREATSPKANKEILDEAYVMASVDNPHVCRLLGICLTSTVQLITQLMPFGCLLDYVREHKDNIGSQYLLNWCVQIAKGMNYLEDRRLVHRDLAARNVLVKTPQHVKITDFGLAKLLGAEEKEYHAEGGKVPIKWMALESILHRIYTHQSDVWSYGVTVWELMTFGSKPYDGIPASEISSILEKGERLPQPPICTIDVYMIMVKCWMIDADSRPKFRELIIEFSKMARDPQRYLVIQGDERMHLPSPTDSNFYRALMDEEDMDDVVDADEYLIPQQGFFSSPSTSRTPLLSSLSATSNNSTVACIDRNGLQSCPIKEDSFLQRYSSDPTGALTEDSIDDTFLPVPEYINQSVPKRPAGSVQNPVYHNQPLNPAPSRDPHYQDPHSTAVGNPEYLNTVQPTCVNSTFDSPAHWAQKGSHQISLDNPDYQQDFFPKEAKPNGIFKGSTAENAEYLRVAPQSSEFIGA

SMILES	IC50 [1] [µM]	IC50 [2] [µM]	IC50 [3] [µM]	also measured
N#CC(C#N)=C1C(=O)Nc2ccc([N+](=O)[O-])cc21	40			
N#C/C(=C\c1ccc(O)c(O)c1)C(=O)N1CCCCC1	> 1000			
N#C/C(=C\c1ccc(O)c(O)c1)C(=O)N1CCN(c2ccccc2)CC1	4.3	49	55	
N#CC(C#N)=Cc1ccc2c(c1)CCN2Cc1ccccc1	> 2500			
N#CC(C#N)=C1CCCc2c(O)cccc21	1200			
N#CC(C#N)=C1CCc2cc(O)c(O)cc21	0.5			Inhibition (NIH3T3 [4]): >150%
N#C/C(=C\c1ccc(O)c(O)c1)C(=O)NCCc1ccccc1	0.93	23	< 0.625	
N#CC(C#N)=Cc1ccc2[nH]ccc2c1				IC50 (NIH3T3 [5]): 12 µM
C[S+]([O-])c1ccc(C=C(C#N)C#N)cc1 (centres undefined)	1800			
N#C/C(=C\c1ccc(O)c(O)c1)C(N)=O		6.4	4.5	IC50 (NIH3T3 [6]): 60 µM
N#CC(C#N)=Cc1ccco1	> 1250			
N#C/C(=C\c1ccc(O)c(O)c1)C(=O)NC1CCCCC1	1.6	17	5.9	IC50 (NIH3T3 [6]): 50 µM
N#C/C(=C\c1ccc(O)c(O)c1)C(=O)NCCCCc1ccccc1	1.1	> 500	5	IC50 (NIH3T3 [6]): 10 µM
N#C/C(=C\c1ccc(O)c(O)c1)C(=O)NCCCc1ccccc1	0.7	35	0.7	IC50 (NIH3T3 [6]): 25 µM
Cc1ccc(C(=O)/C(C#N)=C/c2ccc(O)c(O)c2)cc1	0.88	10	15	IC50 (NIH3T3 [6]): 100 µM
N#C/C(=C\c1ccc(O)c(O)c1)C(=O)c1ccc(F)cc1	0.56	13.6		IC50 (NIH3T3 [4]): 80 µM; IC50 [7]: 5.1 µM
Cc1cccc(C)c1NC(=O)/C(C#N)=C/c1ccc(O)c(O)c1	5.1	34	10.3	IC50 (NIH3T3 [6]): > 20 µM
N#CC(C#N)=C1C(=O)Nc2ccc(O)cc21	12.5			
Cc1cc(C)c(C(=O)/C(C#N)=C/c2ccc(O)c(O)c2)c(C)c1	10.7	50	24	
N#C/C(=C\c1ccc(O)c(O)c1)C(=O)c1cccs1	3.1	35	31	
N#C/C(=C\c1ccc(O)c(O)c1)C(=O)c1ccccc1	1.3	18	14	IC50 (NIH3T3 [6]): 120 µM
CN1C(=O)C(=C(C#N)C#N)c2cc(O)ccc21	26			

SMILES	IC50 [1] [µM]	IC50 [2] [µM]	IC50 [3] [µM]	also measured
N#C/C(=C\c1ccc(O)c(O)c1)C(=O)Nc1ccccc1Cl	1.1	57	2.1	IC50 (NIH3T3 [6]): 12 µM
N#CC(C#N)=Cc1cccnc1	225			
CCOC(=O)C(Cc1ccccc1)NC(=O)/C(C#N)=C/c1ccc(O)c(O)c1 (centres undefined)	1.53	> 333	49	
N#C/C(=C\c1ccc(O)c(O)c1)C(=O)c1ccc(O)c(O)c1	0.37	18	5	IC50 (NIH3T3 [4]): > 50 µM
COc1ccc(CCNC(=O)/C(C#N)=C/c2ccc(O)c(O)c2)cc1OC	1.7			
N#C/C(=C\c1ccc(O)c(O)c1)C(=O)N1CCc2ccccc21	2.1	4.9	12	IC50 (NIH3T3 [6]): 100 µM
N#C/C(=C\c1ccc(O)c(O)c1)C(=O)NCc1ccccc1		13.5		IC50 (NIH3T3 [6]): 25 µM
N#CC(C#N)=Cc1ccc(S(=O)(=O)O)o1	> 250			
N#C/C(=C\c1ccc(O)c(O)c1)C(=O)Nc1ccccc1		42		IC50 (NIH3T3 [6]): > 50 µM
N#C/C(=C\c1ccc(O)c(O)c1)C(=O)c1ccc([N+](=O)[O-])cc1	2.3	3	11	IC50 (NIH3T3 [6]): <<20 uM
COc1cc2c(cc1O)NC(=O)C2=C(C#N)C#N	60			
COc1ccc(C=C(C#N)C#N)cc1F	800			
COc1ccc(NC(=O)/C(C#N)=C/c2ccc(O)c(O)c2)c(OC)c1		> 166		
N#CC(C#N)=C1CCc2c1ccc(O)c2O	7			
N#CC(C#N)=C1C(=O)Nc2cc(O)c(O)cc21	2.5			
CSc1ccc(C=C(C#N)C#N)cc1	> 625			
CC(=O)Nc1ccc(C=C(C#N)C#N)cc1	> 325			
N#CC(C#N)=Cc1ccc(C#N)cc1	1400			
N#C/C(=C\c1ccc(O)c(O)c1)C(=O)c1ccccc1Cl	1.54	12	6.6	
N#CC(C#N)=C(N)/C(C#N)=C/c1ccc2[nH]ccc2c1	820			IC50 (NIH3T3 [4]): >>100 uM; IC50 (NIH3T3 [8]): 7 µM
CC(NC(=O)/C(C#N)=C/c1ccc(O)c(O)c1)c1ccccc1 (stereo in doubt; 44)	0.4	37	2.5	IC50 (NIH3T3 [6]): 10 µM
CC(NC(=O)/C(C#N)=C/c1ccc(O)c(O)c1)c1ccccc1 (stereo in doubt; 50)	0.86			
